# ChEMBL document CHEMBL4330067, “Synthesis and mechanistic studies of diketo acids and their bioisosteres as potential antibacterial agents” (Eur J Med Chem, 2019)
# The source made the active and inactive calls. The calls are words filed in the database; no cut-off is given here.
# Key:
# Escherichia coli [1] = experiment: Antibacterial activity against Escherichia coli MRC17 after overnight incubation; format: functional; details: for MIC: Escherichia coli, MRC17
# How it was run: (§1)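 Multidrug-resistant E. coli isolates in Luria broth, test range 8 to 1024 µg/mL (ciprofloxacin 0.49 to 63.3 µg/mL). Inoculum 10 µL of a 1000-fold diluted 0.1 OD600 culture, incubated overnight at 37 °C. OD read at 600 nm. % inhibition = (a−b)/a×100, with media and compound-colour blanks subtracted.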
# Escherichia coli [2] = experiment: Antibacterial activity against Escherichia coli MRC24 after overnight incubation; format: functional; how it was run: as §1
# Streptococcus pneumoniae [3] = experiment: Antibacterial activity against Streptococcus pneumoniae MTCC 655 after 24 hrs by broth dilution assay; format: functional; details: MTCC 655, 24 h
# How it was run: (§2)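 Broth dilution per NCCLS in nutrient broth, serial dilutions 1000 to 7.8 µg/mL, DMSO below 4% final. Inoculum approx. 2.5×10⁶ cells/mL, 37 °C with shaking at 150 rpm for 24 h. MIC taken as the lowest concentration with no visible growth. Ciprofloxacin served as positive control.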
# Escherichia coli [4] = experiment: Antibacterial activity against Escherichia coli MRAE32 after overnight incubation; format: functional; how it was run: as §1
# Enterococcus faecalis [5] = experiment: Antibacterial activity against Enterococcus faecalis MTCC 439 after 24 hrs by broth dilution assay; format: functional; details: MTCC 439, 24 h; how it was run: as §2
# Escherichia coli [6] = experiment: Antibacterial activity against Escherichia coli MROB11 after overnight incubation; format: functional; how it was run: as §1
# Klebsiella pneumoniae = experiment: Antibacterial activity against Klebsiella pneumoniae ATCC 700603 after 24 hrs by broth dilution assay; format: functional; details: Klebsiella pneumoniae, 700603, 24 h; how it was run: as §2
# Escherichia coli [7] = experiment: Antibacterial activity against Escherichia coli MRAE26 after overnight incubation; format: functional; how it was run: as §1
# Escherichia coli [8] = experiment: Antibacterial activity against Escherichia coli MRAE33 after overnight incubation; format: functional; how it was run: as §1
# Escherichia coli [9] = experiment: Antibacterial activity against Escherichia coli MRAE44 after overnight incubation; format: functional; how it was run: as §1
# Escherichia coli [10] = experiment: Antibacterial activity against Escherichia coli MRA11 after overnight incubation; format: functional; details: for MIC: Escherichia coli, MRA11; how it was run: as §1
# Salmonella typhimurium = experiment: Antibacterial activity against Salmonella typhimurium MTCC 3224 after 24 hrs by broth dilution assay; format: functional, Salmonella enterica subsp. enterica serovar Typhimurium; details: Salmonella enterica, MTCC 3224, 24 h; how it was run: as §2
# CHO [11] = experiment: Cytotoxicity against CHO cells at 50 ug/mL after 48 hrs by MTT assay; format: cell-based, Cricetulus griseus; details: chinese hamster
# How it was run: (§3)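 MTT assay: cells maintained in DMEM with 10% FBS and penicillin/streptomycin at 37 °C, 5% CO2. Seeded at approx. 2×10⁴ cells/well, 24 h before treatment, then exposed to 10 to 400 µg/mL for 48 h at 37 °C. MTT (5 mg/mL stock in PBS) added for 4 h, formazan dissolved in DMSO, A570 read. Triplicate wells; viability given relative to untreated cells.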
# Escherichia coli [12] = experiment: Antibacterial activity against Escherichia coli ATCC 25922 after 24 hrs by broth dilution assay; format: functional; details: ATCC 25922, 24 h; how it was run: as §2
# Escherichia coli [13] = experiment: Antibacterial activity against Escherichia coli MRAE44 at 1024 ug/mL after 24 hrs by broth dilution assay; format: functional, organism-based; how it was run: as §1
# CHO [14] = experiment: Cytotoxicity against CHO cells at 300 ug/mL after 48 hrs by MTT assay; format: cell-based, Cricetulus griseus; details: chinese hamster; how it was run: as §3
# [15] = Inhibition of Enterococcus faecalis methionine aminopeptidase 1A using Met-AMC as substrate by Dixon method
# How it was run: (§4)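 Purified MetAP at 4 µM in 50 mM HEPES with 150 mM KCl and CoCl2 at 3 molar equivalents of enzyme. pH 7.5 for SpMetAP1a and EfMetAP1a, pH 8.0 for HsMetAP1b. Substrate L-Met-AMC at 50, 100 and 150 µM. Compounds (10 mM DMSO stocks) tested over 1 to 120 µM for % inhibition; Ki by Dixon method.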
# Escherichia coli [16] = experiment: Synergistic antibacterial activity against Escherichia coli MRAE33 assessed as fractional inhibitory concentration index after 18 hrs in presence of ciprofloxacin by checkerboard method; format: functional
# How it was run: (§5)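 Checkerboard combination with ciprofloxacin in Mueller-Hinton broth: compound 1024 to 16 µg/mL crossed with ciprofloxacin 128 to 2 µg/mL. Inoculum 5×10⁵ CFU/mL suspension, 18 h at 37 °C. Fractional inhibitory concentration index derived from the combination.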
# Escherichia coli [17] = experiment: Antibacterial activity against Escherichia coli MROB11 at 512 ug/mL after 24 hrs by broth dilution assay relative to control; format: functional; how it was run: as §1
# Escherichia coli [18] = experiment: Synergistic antibacterial activity against Escherichia coli MRC17 assessed as ciprofloxacin MIC at 16 to 1024 ug/mL after 18 hrs by checkerboard method; format: functional; details: MRC17, 18 h; how it was run: as §5
# Escherichia coli [19] = experiment: Antibacterial activity against Escherichia coli MRAE26 at 1024 ug/mL after 24 hrs by broth dilution assay relative to control; format: functional; how it was run: as §1
# Escherichia coli [20] = experiment: Antibacterial activity against Escherichia coli MRAE32 at 512 ug/mL after 24 hrs by broth dilution assay relative to control; format: functional; how it was run: as §1
# [21] = Inhibition of Mycobacterium tuberculosis methionine aminopeptidase 1C using Met-AMC as substrate by Dixon method
# Homo sapiens = organism: Homo sapiens; experiment: Inhibition of human methionine aminopeptidase 1B at 100 uM using Met-AMC as substrate relative to control; how it was run: as §4
# Streptococcus pneumoniae [22] = experiment: Inhibition of Streptococcus pneumoniae methionine aminopeptidase 1A at 100 uM using Met-AMC as substrate relative to control; how it was run: as §4
# Escherichia coli [23] = experiment: Synergistic antibacterial activity against Escherichia coli MRC17 after 18 hrs in presence of ciprofloxacin by checkerboard method; format: functional; details: MRC17, 18 h; how it was run: as §5
# Escherichia coli [24] = experiment: Synergistic antibacterial activity against Escherichia coli MRAE33 assessed as ciprofloxacin MIC at 16 to 1024 ug/mL after 18 hrs by checkerboard method; format: functional; details: MRAE33, 18 h; how it was run: as §5
# Escherichia coli [25] = experiment: Antibacterial activity against Escherichia coli MRC17 at 512 ug/mL after 24 hrs by broth dilution assay relative to control; format: functional; how it was run: as §1
# Escherichia coli [26] = experiment: Synergistic antibacterial activity against Escherichia coli MRA11 assessed as ciprofloxacin MIC at 16 to 1024 ug/mL after 18 hrs by checkerboard method; format: functional; details: MRA11, 18 h; how it was run: as §5
# Escherichia coli [27] = experiment: Antibacterial activity against Escherichia coli MRA11 at 512 ug/mL after 24 hrs by broth dilution assay relative to control; format: functional; how it was run: as §1
# Enterococcus faecalis [28] = experiment: Inhibition of Enterococcus faecalis methionine aminopeptidase 1A at 100 uM using Met-AMC as substrate relative to control; how it was run: as §4
# [29] = Inhibition of human methionine aminopeptidase 1B using Met-AMC as substrate by Dixon method; how it was run: as §4
# Escherichia coli [30] = experiment: Antibacterial activity against Escherichia coli MRAE33 at 1024 ug/mL after 24 hrs by broth dilution assay relative to control; format: functional; how it was run: as §1
# Escherichia coli [31] = experiment: Synergistic antibacterial activity against Escherichia coli MRC17 assessed as fractional inhibitory concentration index after 18 hrs in presence of ciprofloxacin by checkerboard method; format: functional
# How it was run: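 Checkerboard combination against MDR E. coli. Test agent gradient 1024–16 µg/mL crossed with ciprofloxacin 128–2 µg/mL in Mueller-Hinton broth. Wells were inoculated with a 5 × 10⁵ CFU/mL suspension and incubated 18 h at 37 °C. Interaction was expressed as the fractional inhibitory concentration index (FICI).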
# Pseudomonas aeruginosa = experiment: Antibacterial activity against Pseudomonas aeruginosa MTCC 2453 after 24 hrs by broth dilution assay; format: functional; details: MTCC 2453, 24 h; how it was run: as §2
# [32] = tested on: Mycobacterium tuberculosis; experiment: Inhibition of Mycobacterium tuberculosis methionine aminopeptidase 1C at 100 uM using Met-AMC as substrate relative to control
# How it was run: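 Purified MtMetAP1c (4 µM) in 50 mM Hepes pH 7.5 with 150 mM KCl and CoCl2 at three molar equivalents of enzyme. Substrate was L-Met-AMC at 50, 100 or 150 µM. Compounds came from 10 mM DMSO stocks. Percent inhibition was taken against the uninhibited control.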
# Escherichia coli [33] = experiment: Synergistic antibacterial activity against Escherichia coli MRA11 after 18 hrs in presence of ciprofloxacin by checkerboard method; format: functional; details: MRA11, 18 h; how it was run: as §5
# Escherichia coli [34] = experiment: Synergistic antibacterial activity against Escherichia coli MRAE33 after 18 hrs in presence of ciprofloxacin by checkerboard method; format: functional; details: MRAE33, 18 h; how it was run: as §5
# [35] = Inhibition of Streptococcus pneumoniae methionine aminopeptidase 1A using Met-AMC as substrate by Dixon method; how it was run: as §4
# Escherichia coli [36] = experiment: Antibacterial activity against Escherichia coli MRC24 at 512 ug/mL after 24 hrs by broth dilution assay relative to control; format: functional; how it was run: as §1
# Escherichia coli [37] = experiment: Synergistic antibacterial activity against Escherichia coli MRA11 assessed as fractional inhibitory concentration index after 18 hrs in presence of ciprofloxacin by checkerboard method; format: functional; how it was run: as §5
# [38] = Cytotoxicity against CHO cells assessed as cell viability at 100 ug/mL after 48 hrs by MTT assay relative to control; format: cell-based, Cricetulus griseus; details: chinese hamster, read-out: Activity; how it was run: as §3
smiles,measurement,setting,value
O=C(O)c1cn(C2CC2)c2cc(N3CCNCC3)c(F)cc2c1=O [CIPROFLOXACIN],ICmax,Escherichia coli [1],63.3 µg/mL
same,MIC,Escherichia coli [1],128 µg/mL
same,ICmax,Escherichia coli [2],1.975 µg/mL
same,MIC,Streptococcus pneumoniae [3],0.312 µg/mL
same,ICmax,Escherichia coli [4],63.3 µg/mL
same,MIC,Enterococcus faecalis [5],0.0625 µg/mL
same,ICmax,Escherichia coli [6],1.975 µg/mL
same,MIC,Klebsiella pneumoniae,0.25 µg/mL
same,ICmax,Escherichia coli [7],1.975 µg/mL
same,ICmax,Escherichia coli [8],7.9 µg/mL
same,ICmax,Escherichia coli [9],63.3 µg/mL
same,ICmax,Escherichia coli [10],63.3 µg/mL
same,MIC,Escherichia coli [10],128 µg/mL
same,MIC,Salmonella typhimurium,0.0156 µg/mL
COC(=O)[C@@H](C)NC(=O)/C(O)=C/C(=O)c1oc2ccc(Br)cc2c1C,Activity,CHO [11],Non-Toxic
same,MIC,Escherichia coli [12],62.5 µg/mL
same,Activity,Escherichia coli [13],Active
same,ICmax,Escherichia coli [1],512 µg/mL
same,MIC,Escherichia coli [1],1020 µg/mL
same,Activity,CHO [14],Toxic
same,ICmax,Escherichia coli [2],512 µg/mL
same,MIC,Streptococcus pneumoniae [3],62.5 µg/mL
same,ICmax,Escherichia coli [4],512 µg/mL
same,Ki,[15],10.4 µM
same,MIC,Enterococcus faecalis [5],31.2 µg/mL
same,ICmax,Escherichia coli [6],512 µg/mL
same,fractional inhibitory concentration index (FICI),Escherichia coli [16],1.0156
same,Activity,Escherichia coli [17],87%
same,MIC,Escherichia coli [18],64 µg/mL
same,Activity,Escherichia coli [19],54%
same,Activity,Escherichia coli [20],88%
same,Ki,[21],17.6 µM
same,MIC,Klebsiella pneumoniae,500 µg/mL
same,ICmax,Escherichia coli [7],1024 µg/mL
same,inhibition,Homo sapiens,89.1%
same,inhibition,Streptococcus pneumoniae [22],97.4%
same,ICmax,Escherichia coli [8],512 µg/mL
same,MIC,"Escherichia coli [8]; Escherichia coli, MRAE33",1020 µg/mL
same,MIC,Escherichia coli [23],1020 µg/mL
same,MIC,Escherichia coli [24],2 µg/mL
same,Activity,Escherichia coli [25],60%
same,MIC,Escherichia coli [26],128 µg/mL
same,Activity,Escherichia coli [27],65%
same,inhibition,Enterococcus faecalis [28],93.9%
same,Ki,[29],22.1 µM
same,Activity,Escherichia coli [30],50%
same,fractional inhibitory concentration index (FICI),Escherichia coli [31],1.5
same,ICmax,Escherichia coli [9],1024 µg/mL
same,MIC,Pseudomonas aeruginosa,125 µg/mL
same,inhibition,[32],99.6%
same,ICmax,Escherichia coli [10],512 µg/mL
same,MIC,Escherichia coli [10],1020 µg/mL
same,MIC,Escherichia coli [33],1020 µg/mL
same,MIC,Escherichia coli [34],16 µg/mL
same,Ki,[35],8.78 µM
same,Activity,Escherichia coli [36],76%
same,fractional inhibitory concentration index (FICI),Escherichia coli [37],2
same,MIC,Salmonella typhimurium,500 µg/mL
same,"viability at 48 h, 100 ug/mL",[38],50%
